Myeloid diff 2: promotes myeloid progenitor differentiation | ER-HoxA9 myeloid progenitors, lysozyme-GFP differentiation, flow cytometry | calls only at 10 µM | hit rate 1% among 360,000;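 active means normalized GFP-positive differentiation at or above the plate's own cutoff, the solvent-only control mean plus 3 SD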;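 further: cells exposed to compound for four days before flow analysis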
MC4R barr agon: human MC4R agonism via beta-arrestin; P32245; U2OS MC4R beta-arrestin complementation, luminescence; percent of melanotan II response, DMSO zero; activation, % at 8.9 µM; hit rate 0.98% among 360,000; AID 540308;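 active means activation above a per-plate cutoff, the mean activation of sample wells on that plate plus 3 SD, cut at about 8% in these data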
EBI2 block: antagonists of human EBI2 receptor; inhibition, % at 5 µM; hit rate 0.81% among 360,000; P32249; EBI2 beta-arrestin recruitment, luminescence, 7a,25-OHC stimulated; in the data active means inhibition above about 38%;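 further: enzyme fragment complementation signal reports receptor beta-arrestin coupling in cells; 0% = agonist plus DMSO wells and 100% = wells without agonist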
Target sequence (P32249 whole entry, looked up, the tested form may be a part): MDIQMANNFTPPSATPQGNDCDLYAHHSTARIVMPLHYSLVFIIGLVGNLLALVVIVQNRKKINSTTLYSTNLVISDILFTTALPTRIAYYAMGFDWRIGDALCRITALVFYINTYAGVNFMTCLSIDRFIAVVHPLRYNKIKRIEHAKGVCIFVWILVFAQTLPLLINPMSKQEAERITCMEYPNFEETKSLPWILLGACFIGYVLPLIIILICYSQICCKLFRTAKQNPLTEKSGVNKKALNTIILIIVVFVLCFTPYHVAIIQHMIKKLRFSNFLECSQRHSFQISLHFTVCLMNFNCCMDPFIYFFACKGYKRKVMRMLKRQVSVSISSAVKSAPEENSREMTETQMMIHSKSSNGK
Exocytosis inh: blocks lytic granule exocytosis; TALL-104 LAMP-1 surface exposure, flow cytometry; cells stimulated with thapsigargin and PMA; inhibition, % at 10 µM; hit rate 0.66% among 360,000;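 active means inhibition above about 55%, limit read from the data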
MC4R antagonist: human MC4R antagonism in cAMP assay. inhibition, % at 6.5 µM. AID 540295. MC4R-expressing cells, MTII-stimulated cAMP, LANCE TR-FRET. P32245. hit rate 0.48% among 360,000;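 active means inhibition above its plate's cutoff, the mean of tested wells on that plate plus 3 SD, cut at about 29% in these data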;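 further: 0% = Melanotan II alone and 100% = Melanotan II plus saturating MCL0020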
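Material: U2OS-MC4R stable cell line | Reagent: Melanotan II challenge after compound preincubation | Doses: One concentration, 6.5 µM nominal | Incubation: 30-min compound preincubation, 1-h Melanotan II challenge, 1-h detection, room temperature | Signal: TR-FRET cAMP assay | Replicates: One well per compound, no replicates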
Myeloid diff CP1: myeloid differentiation induction. shares compounds with Myeloid diff 2. ER-HoxA9 myeloid progenitors, GFP/Mac1 double-positive flow. calls only. hit rate 2% among 2,300. AID 651706;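 active means share of green or green-and-red cells above 9 and 9% in run 1 or 4 and 3% in run 2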
GFP autofluor: counter-screen for myeloid differentiation promoters: compound fluorescence; fluorescence response, % (no concentration beside the values); AID 651707; ER-HoxA9 myeloid progenitors, no estrogen, GFP autofluorescence flow cytometry; vehicle wells 0%, positive control 100%; shares compounds with Myeloid diff 2; hit rate 7.4% among 2,300;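 active means over 5% cells positive for green fluorescent reporter, or over 2% positive for both it and APC stain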;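 further: range taken on the double positive population between DMSO and positive control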
Numbers without * were called inactive. Only some compounds are listed: those with a hit (about 3.7% of all), similar ones and a draw of the others.

How did CC(=O)Nc1ccc(Cl)cc1C1COC(=O)C1=N (centres undefined) do in these assays?
Myeloid diff 2: inactive; MC4R barr agon: -2.6; EBI2 block: -10.7; Exocytosis inh: -7.7; MC4R antagonist: 7.0

What do the screens show for `CCn1c(=N)n(CC(=O)c2ccc(Cl)c(Cl)c2)c2ccccc21`?
Myeloid diff 2: inactive; MC4R barr agon: 0.8; EBI2 block: 30.9; Exocytosis inh: 36.7; MC4R antagonist: -12.1

What do the screens show for `N#CCCN(Cc1ccccc1)C(C(=O)NC1CCCCC1)c1cc2ccccc2o1` (centres undefined)?
Myeloid diff 2: inactive; EBI2 block: 17.1; Exocytosis inh: -0.2

Results for CCC(=Nc1ccccc1O)C1=C(O)CC(c2ccccc2)CC1=O (centres undefined) ?
Myeloid diff 2: inactive; MC4R barr agon: -0.3; EBI2 block: -9.2; Exocytosis inh: 2.1; MC4R antagonist: 11.2; Myeloid diff CP1: inactive; GFP autofluor: 6.6*

How did O=C1C(O)=C(O)C(=O)c2ccccc21 do in these assays?
Myeloid diff 2: inactive; MC4R barr agon: 0.0; EBI2 block: -9.6; Exocytosis inh: -4.3; MC4R antagonist: -0.6; Myeloid diff CP1: inactive; GFP autofluor: 0.3

Results for COc1cc(CNc2ccc3[nH]c(=O)[nH]c3c2)ccc1OCc1ccc(Cl)cc1 ?
Myeloid diff 2: inactive; MC4R barr agon: 3.0; EBI2 block: 2.3; Exocytosis inh: -4.8; MC4R antagonist: -4.9; Myeloid diff CP1: inactive; GFP autofluor: 0.3

What do the screens show for `CN1CCN(c2ccc(CNC(=O)c3ccc(-c4ccc(F)c(F)c4)c4ccoc34)cc2)CC1`?
Myeloid diff 2: active; MC4R barr agon: 1.7; EBI2 block: 10.8; Exocytosis inh: 49.1; MC4R antagonist: 19.0; Myeloid diff CP1: inactive; GFP autofluor: 2.5

What do the screens show for `CCCCn1c(N)c(N(CC)C(=O)C2=NN(c3ccccc3)C(=O)CC2)c(=O)[nH]c1=O`?
Myeloid diff 2: inactive; MC4R barr agon: -2.6; EBI2 block: 5.6; Exocytosis inh: 0.7; MC4R antagonist: -0.8

What do the screens show for `COc1ccc2c(c1)-c1ccccc1S(=O)(=O)N2C(C)=O`?
Myeloid diff 2: inactive; MC4R barr agon: -1.9; EBI2 block: 0.1; Exocytosis inh: 1.0; MC4R antagonist: 7.5; Myeloid diff CP1: inactive; GFP autofluor: 0.0

Results for COc1ccc(CC(=O)NNC(=O)CSc2nc(C)c(C)c(=O)[nH]2)cc1 ?
Myeloid diff 2: inactive; MC4R barr agon: -2.0; EBI2 block: 1.3; Exocytosis inh: 1.8; MC4R antagonist: 4.6

How did O=C(CSc1ncccn1)NCc1cccc(Cl)c1 do in these assays?
Myeloid diff 2: inactive; MC4R barr agon: -3.3; EBI2 block: 1.8; Exocytosis inh: -3.3; MC4R antagonist: 5.3

Results for O=C(C[C@H]1C/C=C\C[C@@H](Cc2ccc(F)cc2)C(=O)O[C@@H](c2ccccc2)CNC1=O)N[C@@H](CO)Cc1ccccc1 ?
Myeloid diff 2: inactive; MC4R barr agon: 0.1; EBI2 block: -0.6; Exocytosis inh: -4.9; MC4R antagonist: -1.7

Results for CC(C)CNC(=O)NC(=O)COc1ncnc2sccc12 ?
Myeloid diff 2: active; MC4R barr agon: 4.0; EBI2 block: -3.0; Exocytosis inh: -2.5; MC4R antagonist: -2.4; Myeloid diff CP1: inactive; GFP autofluor: 0.0

Results for CC(/C=N/NC(=O)c1cccnc1)=C\c1ccco1 ?
Myeloid diff 2: inactive; MC4R barr agon: -0.9; EBI2 block: -6.2; Exocytosis inh: -5.0; MC4R antagonist: -6.5; Myeloid diff CP1: inactive; GFP autofluor: 0.0

How did Cc1ccc(C(=O)OCC(=O)c2c[nH]c3ccccc23)cc1NC(=O)c1ccco1 do in these assays?
Myeloid diff 2: inactive; MC4R barr agon: 1.7; EBI2 block: -10.4; Exocytosis inh: -1.7; MC4R antagonist: -8.8; Myeloid diff CP1: inactive; GFP autofluor: 0.0

Results for COC(=O)[C@H](CCSC)NC(=O)NCc1cccs1 ?
Myeloid diff 2: inactive; MC4R barr agon: -0.3; EBI2 block: -14.3; Exocytosis inh: -0.2; MC4R antagonist: 3.4; Myeloid diff CP1: inactive; GFP autofluor: 0.3

What do the screens show for `CCOc1ccc(NC(=O)c2ccc(CN3CCc4ccccc4C3)cc2)cc1`?
Myeloid diff 2: inactive; MC4R barr agon: 1.0; EBI2 block: -5.7; Exocytosis inh: -2.5; MC4R antagonist: -2.8

Screening results deposited in PubChem BioAssay by several laboratories.
